Assays:
[1] = Therapeutic index, ratio of CC50 for human BE(2)-C cells to IC50 for Western equine encephalitis virus; details: read-out: Ratio CC50/IC50
[2] = test system: Western equine encephalitis virus; assay: Antiviral activity against Western equine encephalomyelitis virus infected in human BE(2)-C cells assessed as inhibition of viral RNA replication after 18 to 20 hrs by luciferase reporter gene assay; type: functional, cell-based
[3] = molecular target: MDR1 (ABCB1, P-glycoprotein) (Homo sapiens, UniProt P08183); assay: Inhibition of human MDR1 expressed in MDCK2 cells assessed as increase of rhodamine 123 uptake at 30 uM up to 240 mins relative to control; type: ADME, cell-based, MDCK-II; details: MDCK2 cells expressing human MDR1, probe rhodamine 123
Chain of MDR1 (ABCB1, P-glycoprotein) (P08183 whole entry): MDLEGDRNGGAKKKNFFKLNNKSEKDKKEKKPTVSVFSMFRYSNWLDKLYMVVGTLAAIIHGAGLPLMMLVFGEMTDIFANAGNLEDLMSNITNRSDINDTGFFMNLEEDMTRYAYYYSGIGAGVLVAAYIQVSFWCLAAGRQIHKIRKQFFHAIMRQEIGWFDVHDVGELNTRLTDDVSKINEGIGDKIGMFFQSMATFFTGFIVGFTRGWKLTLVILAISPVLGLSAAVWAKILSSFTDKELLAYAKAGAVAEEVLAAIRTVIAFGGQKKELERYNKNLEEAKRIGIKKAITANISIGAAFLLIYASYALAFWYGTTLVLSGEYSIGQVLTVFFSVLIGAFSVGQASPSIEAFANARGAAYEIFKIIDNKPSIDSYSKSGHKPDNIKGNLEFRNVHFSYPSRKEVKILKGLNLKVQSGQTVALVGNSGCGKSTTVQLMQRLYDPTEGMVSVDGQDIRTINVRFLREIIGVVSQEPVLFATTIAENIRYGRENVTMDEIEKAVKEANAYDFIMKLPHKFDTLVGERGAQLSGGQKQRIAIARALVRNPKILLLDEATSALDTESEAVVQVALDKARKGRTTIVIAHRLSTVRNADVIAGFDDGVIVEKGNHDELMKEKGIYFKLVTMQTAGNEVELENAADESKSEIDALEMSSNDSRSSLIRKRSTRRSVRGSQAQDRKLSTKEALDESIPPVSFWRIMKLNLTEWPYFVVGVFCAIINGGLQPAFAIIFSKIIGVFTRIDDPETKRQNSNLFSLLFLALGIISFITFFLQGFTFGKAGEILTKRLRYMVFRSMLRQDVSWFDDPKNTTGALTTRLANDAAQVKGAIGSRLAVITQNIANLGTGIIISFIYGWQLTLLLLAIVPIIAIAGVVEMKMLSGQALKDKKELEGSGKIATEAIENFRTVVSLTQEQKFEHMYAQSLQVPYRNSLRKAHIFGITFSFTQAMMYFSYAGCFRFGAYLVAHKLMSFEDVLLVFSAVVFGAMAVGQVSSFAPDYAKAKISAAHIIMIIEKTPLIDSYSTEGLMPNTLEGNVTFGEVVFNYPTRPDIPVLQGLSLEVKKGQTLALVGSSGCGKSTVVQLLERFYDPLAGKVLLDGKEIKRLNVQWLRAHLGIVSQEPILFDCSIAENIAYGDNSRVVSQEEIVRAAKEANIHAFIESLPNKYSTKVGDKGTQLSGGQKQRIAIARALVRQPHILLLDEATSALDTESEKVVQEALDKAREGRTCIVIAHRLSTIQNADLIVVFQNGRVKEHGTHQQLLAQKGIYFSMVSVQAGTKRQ
How it was run: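 Confluent MDR1-MDCKII cells (human Pgp-transfected) given fresh DMEM with 10 μM rhodamine 123, plus vehicle, tariquidar (5 μM) or compound (30 μM). Uptake at 37°C from 1 to 240 min, stopped by ice-cold PBS washes. Fluorescence read at ex 525/em 560-640 nm. Result expressed as % of same-day tariquidar effect, (Cav−Cveh)*100/(Ctar−Cveh). Triplicates on ≥3 occasions.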

[4] = Cytotoxicity against human BE(2)-C cells after 18 to 20 hrs by MTT assay; type: cell-based
[5] = Kinetic solubility of the compound; type: physicochemical
[6] = Half life in Balb-C mouse liver microsomes; type: ADME, Microsome
How it was run: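 Compound incubated with Balb-C mouse liver microsomes, and half-life determined for oxidative metabolism. Values are means of ≥2 independent incubations.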

Fort Morgan virus = assay: Antiviral activity against Fort Morgan virus infected in human BE(2)-C cells assessed as reduction of viral titer at 25 uM after 24 hrs by plaque reduction assay (reference value: 47.1 +/- 10.5 x 10^6 pfu/ml); type: functional
[7] = Cytotoxicity against human BE(2)-C cells assessed as cell viability at 25 uM after 24 hrs by MTT assay relative to control; type: cell-based; details: read-out: Activity
Plasma [8] = assay: Plasma concentration in C57BL/6 mouse at 20 mg/kg, ip after 12 hrs; type: ADME, organism-based; design: dose 20 mg/kg, route intraperitoneal; details: in vivo, BLD = below limit of detection
How it was run: (§1)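 C57BL/6 female mice given a single IP injection of compound in 2% sterile DMSO/PBS, at the stated dose. Duplicate mice per time point. Blood taken by cardiac puncture into EDTA and plasma separated. Cerebrum harvested after PBS perfusion and flash-frozen. Drug quantified by LC/MS/MS as ng/mL plasma or ng/g brain.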

[9] = Plasma concentration in C57BL/6 mouse at 20 mg/kg, ip after 2 hrs; type: ADME, organism-based; design: dose 20 mg/kg, route intraperitoneal; how it was run: as §1
Brain [10] = assay: Drug level in C57BL/6 mouse brain at 20 mg/kg, ip after 12 hrs; type: ADME, organism-based; design: dose 20 mg/kg, route intraperitoneal; details: in vivo, BLD = below limit of detection
How it was run: (§2)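 Female C57BL/6 mice were given a single IP dose in 2% sterile DMSO/PBS. At each time point, duplicate mice had blood taken by cardiac puncture. They were then perfused with PBS, and the cerebrum was harvested and flash frozen on dry ice. Brain drug levels were quantified by LC/MS/MS and reported as ng/g; BLQ means below the limit of quantitation.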

[11] = Drug level in C57BL/6 mouse brain at 20 mg/kg, ip after 30 mins; type: ADME, organism-based; design: dose 20 mg/kg, route intraperitoneal; details: read-out: Drug uptake; how it was run: as §1
[12] = Plasma concentration in C57BL/6 mouse at 20 mg/kg, ip after 30 mins; type: ADME, organism-based; design: dose 20 mg/kg, route intraperitoneal; how it was run: as §1
[13] = test system: Western equine encephalitis virus; assay: Antiviral activity against Western equine encephalomyelitis virus infected in human BE(2)-C cells assessed as reduction of viral titer at 25 uM after 24 hrs by plaque reduction assay (reference value: 25.7 +/- 5.2 x 10^6 pfu/ml); type: functional
Brain [14] = assay: Drug level in C57BL/6 mouse brain at 20 mg/kg, ip after 2 hrs; type: ADME, organism-based; design: dose 20 mg/kg, route intraperitoneal; details: in vivo, BLD = below limit of detection; how it was run: as §2
Brain [15] = assay: Drug level in C57BL/6 mouse brain at 30 mg/kg, ip after 30 mins; type: ADME, organism-based; design: dose 30 mg/kg, route intraperitoneal; details: in vivo, 0.5 h, BLD = below limit of detection; how it was run: as §2
Brain [16] = assay: Drug level in C57BL/6 mouse brain at 30 mg/kg, ip after 2 hrs; type: ADME, organism-based; design: dose 30 mg/kg, route intraperitoneal; details: in vivo, BLD = below limit of detection; how it was run: as §2
[17] = Plasma concentration in C57BL/6 mouse at 30 mg/kg, ip after 30 mins; type: ADME, organism-based; design: dose 30 mg/kg, route intraperitoneal; how it was run: as §1
Brain [18] = assay: Drug level in C57BL/6 mouse brain at 30 mg/kg, ip after 12 hrs; type: ADME, organism-based; design: dose 30 mg/kg, route intraperitoneal; details: in vivo, BLD = below limit of detection; how it was run: as §2
[19] = Plasma concentration in C57BL/6 mouse at 30 mg/kg, ip after 2 hrs; type: ADME, organism-based; design: dose 30 mg/kg, route intraperitoneal; how it was run: as §1
Plasma [20] = assay: (§3) Plasma concentration in C57BL/6 mouse at 30 mg/kg, ip after 12 hrs; type: ADME, organism-based; design: dose 30 mg/kg, route intraperitoneal; details: mouse, in vivo, 12 h, BLD = below limit of detection; how it was run: as §1
[21] = as §3; type: ADME, organism-based; design: dose 30 mg/kg, route intraperitoneal; details: C57BL/6, mouse, plasma; how it was run: as §1

Structure (SMILES)	IC50 [2]	inhibition at 4 h, 30 µM [3]	CC50 ([4]; be(2)-c)	Kinetic_solubility [5]	t1/2 [6]	Activity (Fort Morgan virus)	viability at 24 h, 25 µM [7]	Activity [13]	also measured
O=C(NCCc1ccncc1)C1CCN(C(=O)c2cc3ccccc3n2Cc2c(F)cccc2F)CC1	1300 nM	28.5%	34.5 µM						selectivity ratio [1]: 50
O=C(NCCc1ccncc1)C1CCN(C(=O)c2cc3ccncc3n2Cc2ccc(Cl)cc2)CC1	4400 nM	1.2%	77.1 µM	125 µM	9.1 min	69.4 ×10⁶ PFU/ml	66.1%		
O=C(NCCc1ccncc1)C1CCN(C(=O)c2cccn2Cc2ccc(Cl)cc2)CC1	700 nM	-1.2%		125 µM	2.9 min	23.8 ×10⁶ PFU/ml	59.1%	4.9 ×10⁶ PFU/ml	Cp (Plasma [8]): BLD; concentration at 2 h [9]: 5 ng/mL; Drug uptake (Brain [10]): BLD; concentration at 0.5 h [11]: 19 ng/g; concentration at 0.5 h [12]: 124 ng/mL; Drug uptake (Brain [14]): BLD; CC50 ([4]; BE(2)-C cells): > 100 µM
C[C@@H](NC(=O)C1CCN(C(=O)c2cc3ccccc3n2Cc2ccc(Cl)cc2)CC1)c1ccccc1	6500 nM	24.4%		8 µM	2.1 min	39.3 ×10⁶ PFU/ml	36.7%	8.8 ×10⁶ PFU/ml	Drug uptake (Brain [15]): BLD; Drug uptake (Brain [16]): BLD; concentration at 0.5 h [17]: 10 ng/mL; Drug uptake (Brain [18]): BLD; concentration at 2 h [19]: 30 ng/mL; Cp (Plasma [20]): BLD; CC50 ([4]; BE(2)-C cells): > 100 µM
O=C(NCCc1ccncc1)C1CCN(C(=O)c2cc3ccccc3n2Cc2ccc(Cl)cc2)CC1	500 nM	30.9%	49.9 µM	31 µM	11.5 min	4.9 ×10⁶ PFU/ml	60.7%	0.5 ×10⁶ PFU/ml	Drug uptake (Brain [15]): BLD; Drug uptake (Brain [16]): BLD; concentration at 0.5 h [17]: 59 ng/mL; Drug uptake (Brain [18]): BLD; concentration at 2 h [19]: 79 ng/mL; concentration at 12 h [21]: 23 ng/mL
CC(NC(=O)C1CCN(C(=O)c2cc3ccccc3n2Cc2ccc(Cl)cc2)CC1)c1ccncc1 (racemic)	2400 nM	43.1%	90.1 µM	31 µM		3.7 ×10⁶ PFU/ml	63.2%	0.7 ×10⁶ PFU/ml	
NC(=O)c1ncn([C@@H]2O[C@H](CO)[C@@H](O)[C@H]2O)n1 [RIBAVIRIN]	16000 nM					53.5 ×10⁶ PFU/ml	32.6%	9.3 ×10⁶ PFU/ml	
